Results from ChEMBL document CHEMBL1144617, “Quinoxalinylurea derivatives as a novel class of JSP-1 inhibitors” (Bioorg Med Chem Lett, 2007).

Molecular target: T1, Dual specificity protein phosphatase 22 (Homo sapiens, UniProt Q9NRW4)
T1 sequence (Q9NRW4 whole entry): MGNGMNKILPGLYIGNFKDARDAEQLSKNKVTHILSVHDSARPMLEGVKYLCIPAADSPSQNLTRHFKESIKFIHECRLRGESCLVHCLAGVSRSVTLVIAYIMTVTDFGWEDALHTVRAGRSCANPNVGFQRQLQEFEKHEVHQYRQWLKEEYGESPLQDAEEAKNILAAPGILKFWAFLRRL
Assay: Inhibition of GST-tagged human recombinant JSP1
How it was run: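 Fluorescence kinetic phosphatase assay: 30 nM purified recombinant GST-fused human JSP-1 in 50 mM Bis-Tris pH 6.5, 1 mM EDTA, 1 mM DTT, with 10 µM OMFP as substrate. Hydrolysis followed continuously at excitation 485/emission 535 nm for 3 min; initial rate taken from the linear region of the kinetic curve.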

Structure (SMILES)	IC50
CCN(CC)C(=O)C1CCCN(C(=O)Nc2ccc3nc(-c4ccco4)c(-c4ccco4)nc3c2)C1 (stereo not drawn)	12 µM
Cc1ccc(-c2nc3ccc(NC(=O)N4CCCC(C(=O)NC5CCCC5)C4)cc3nc2-c2ccc(C)cc2)cc1 (stereo not drawn)	> 40 µM
CCN(CC)C(=O)C1CCCN(C(=O)Nc2ccc3nc(-c4ccc(C)cc4)c(-c4ccc(C)cc4)nc3c2)C1 (stereo not drawn)	> 40 µM
O=C(Nc1ccc2nc(-c3ccco3)c(-c3ccco3)nc2c1)N1CCCC(C(=O)N2CCCCC2)C1 (stereo not drawn)	8.39 µM
COc1nc2ccc(NC(=O)N3CCCC(C(=O)N4CCCCC4)C3)cc2nc1OC (stereo not drawn)	> 100 µM
CN(C)C(=O)C1CCCN(C(=O)Nc2ccc3nc(-c4ccco4)c(-c4ccco4)nc3c2)C1 (stereo not drawn)	> 40 µM
CC(C)NC(=O)C1CCCN(C(=O)Nc2ccc3nc(-c4ccco4)c(-c4ccco4)nc3c2)C1 (stereo not drawn)	> 40 µM
O=C(NC1CCCCC1)C1CCCN(C(=O)Nc2ccc3nc(-c4ccc(F)cc4)c(-c4ccc(F)cc4)nc3c2)C1 (stereo not drawn)	> 40 µM
CCCCN(CC)C(=O)C1CCCN(C(=O)Nc2ccc3nc(-c4ccco4)c(-c4ccco4)nc3c2)C1 (stereo not drawn)	2.35 µM
O=C(Nc1ccc2nc(-c3ccccc3)c(-c3ccccc3)nc2c1)N1CCCC(C(=O)N2CCCCC2)C1 (stereo not drawn)	> 40 µM
COc1nc2ccc(NC(=O)N3CCCC(C(=O)NC4CCCCC4)C3)cc2nc1OC (stereo not drawn)	> 100 µM
O=C(NC1CCCCC1)C1CCCN(C(=O)Nc2ccc3nc(-c4ccco4)c(-c4ccco4)nc3c2)C1 (stereo not drawn)	2.25 µM
O=C(NC1CCCC1)C1CCCN(C(=O)Nc2ccc3nc(-c4ccco4)c(-c4ccco4)nc3c2)C1 (stereo not drawn)	3.02 µM
CCCCNC(=O)C1CCCN(C(=O)Nc2ccc3nc(-c4ccco4)c(-c4ccco4)nc3c2)C1 (stereo not drawn)	2.79 µM
CC(C)(C)NC(=O)C1CCCN(C(=O)Nc2ccc3nc(-c4ccco4)c(-c4ccco4)nc3c2)C1 (stereo not drawn)	8.05 µM
CC(C)CNC(=O)C1CCCN(C(=O)Nc2ccc3nc(-c4ccco4)c(-c4ccco4)nc3c2)C1 (stereo not drawn)	8.36 µM
CCN(CC)C(=O)C1CCCN(C(=O)Nc2ccc3nc(-c4ccccc4)c(-c4ccccc4)nc3c2)C1 (stereo not drawn)	> 40 µM
O=C(Nc1ccc2nc(-c3ccc(Br)cc3)c(-c3ccc(Br)cc3)nc2c1)N1CCCC(C(=O)N2CCCC2)C1 (stereo not drawn)	> 40 µM
CCN(CC)C(=O)C1CCCN(C(=O)Nc2ccc3nc(-c4ccc(F)cc4)c(-c4ccc(F)cc4)nc3c2)C1 (stereo not drawn)	> 40 µM
CCCCN(C)C(=O)C1CCCN(C(=O)Nc2ccc3nc(-c4ccco4)c(-c4ccco4)nc3c2)C1 (stereo not drawn)	5.55 µM
CCCN(CCC)C(=O)C1CCCN(C(=O)Nc2ccc3nc(-c4ccco4)c(-c4ccco4)nc3c2)C1 (stereo not drawn)	2.5 µM
CCN(CC)C(=O)C1CCCN(C(=O)Nc2ccc3nc(-c4ccc(Br)cc4)c(-c4ccc(Br)cc4)nc3c2)C1 (stereo not drawn)	> 40 µM
CCNC(=O)C1CCCN(C(=O)Nc2ccc3nc(-c4ccco4)c(-c4ccco4)nc3c2)C1 (stereo not drawn)	> 40 µM
